Experimental data as given in ChEMBL document CHEMBL5247575 (J Med Chem, 2018).

Tests used:
[1] = test system: Klebsiella pneumoniae; test: Synergistic antibacterial activity against Klebsiella pneumoniae 761/1723 producing KPC-3 assessed as meropenem MIC at 4 ug/ml by broth microdilution method; type: functional; details: dose 4 µg/ml
[2] = test system: Klebsiella pneumoniae; test: Synergistic antibacterial activity against Klebsiella pneumoniae 761/1723 producing KPC-3 assessed as cefepime MIC at 4 ug/ml by broth microdilution method; type: functional; details: dose 4 µg/ml
In short: (§1)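 Broth microdilution per CLSI guidelines, using custom frozen panels. […] Each partner drug was also tested alone. MICs were run in triplicate and the modal value is reported.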

[3] = test system: Escherichia coli; test: Synergistic antibacterial activity against Escherichia coli DH10B transfected with pBR322-catI-KPC-2 assessed as meropenem MIC at 4 ug/ml by broth microdilution method; type: functional; details: dose 4 µg/ml; in short: as §1
[4] = test system: Escherichia coli; test: Antibacterial activity against Escherichia coli DH10B transfected with pBR322-catI-KPC-2 by broth microdilution method; type: functional
[5] = test system: Klebsiella pneumoniae; test: Synergistic antibacterial activity against Klebsiella pneumoniae 1108/1989 producing KPC-3 assessed as meropenem MIC at 4 ug/ml by broth microdilution method; type: functional; details: dose 4 µg/ml; in short: as §1
[6] = test system: Klebsiella pneumoniae; test: Synergistic antibacterial activity against Klebsiella pneumoniae 11978 producing OXA-48 assessed as cefepime MIC at 4 ug/ml by broth microdilution method; type: functional; details: dose 4 µg/ml; in short: as §1
[7] = test system: Klebsiella pneumoniae; test: Synergistic antibacterial activity against Klebsiella pneumoniae 729/1679 producing KPC-3 assessed as meropenem MIC at 4 ug/ml by broth microdilution method; type: functional; details: dose 4 µg/ml; in short: as §1
[8] = test system: Acinetobacter baumannii; test: Synergistic antibacterial activity against Acinetobacter baumannii PR420 producing OXA-23/24/40 assessed as cefepime MIC at 4 ug/ml by broth microdilution method; type: functional; details: dose 4 µg/ml
[9] = test system: Pseudomonas aeruginosa; test: Synergistic antibacterial activity against Pseudomonas aeruginosa 715 assessed as cefepime MIC at 4 ug/ml by broth microdilution method; type: functional; details: dose 4 µg/ml
[10] = test system: Escherichia coli; test: Synergistic antibacterial activity against Escherichia coli DH10B transfected with pBC SK (-) KPC-3 assessed as cefepime MIC at 4 ug/ml by broth microdilution method; type: functional; details: dose 4 µg/ml
[11] = test system: Acinetobacter baumannii; test: Synergistic antibacterial activity against Acinetobacter baumannii PR440 producing OXA-23/24/40 assessed as cefepime MIC at 4 ug/ml by broth microdilution method; type: functional; details: dose 4 µg/ml
[12] = Binding affinity to bacteria ADC-7 assessed as dissociation constant
[13] = test system: Klebsiella pneumoniae; test: Synergistic antibacterial activity against Klebsiella pneumoniae 440/1360 producing KPC-2 assessed as meropenem MIC at 4 ug/ml by broth microdilution method; type: functional; details: dose 4 µg/ml; in short: as §1
[14] = test system: Pseudomonas aeruginosa; test: Synergistic antibacterial activity against Pseudomonas aeruginosa 795 assessed as meropenem MIC at 4 ug/ml by broth microdilution method; type: functional; details: dose 4 µg/ml
[15] = test system: Klebsiella pneumoniae; test: Synergistic antibacterial activity against Klebsiella pneumoniae 776/1742 producing KPC-2 assessed as meropenem MIC at 4 ug/ml by broth microdilution method; type: functional; details: dose 4 µg/ml
[16] = test system: Pseudomonas aeruginosa; test: Synergistic antibacterial activity against Pseudomonas aeruginosa 776 assessed as meropenem MIC at 4 ug/ml by broth microdilution method; type: functional; details: dose 4 µg/ml
[17] = test system: Acinetobacter baumannii; test: Synergistic antibacterial activity against Acinetobacter baumannii PR448 producing OXA-23 assessed as meropenem MIC at 8 ug/ml by broth microdilution method; type: functional; details: dose 8 µg/ml
[18] = test system: Pseudomonas aeruginosa; test: Synergistic antibacterial activity against Pseudomonas aeruginosa 839 assessed as cefepime MIC at 8 ug/ml by broth microdilution method; type: functional; details: dose 8 µg/ml
[19] = test system: Klebsiella pneumoniae; test: Synergistic antibacterial activity against Klebsiella pneumoniae 761/1723 producing KPC-3 assessed as meropenem MIC at 8 ug/ml by broth microdilution method; type: functional; details: dose 8 µg/ml
[20] = test system: Escherichia coli; test: Synergistic antibacterial activity against Escherichia coli DH10B transfected with pBC SK (-) PDC-3 assessed as meropenem MIC at 8 ug/ml by broth microdilution method; type: functional; details: dose 8 µg/ml; in short: as §1
[21] = test system: Acinetobacter baumannii; test: Synergistic antibacterial activity against Acinetobacter baumannii PR319 producing OXA-23/24/40 assessed as cefepime MIC at 8 ug/ml by broth microdilution method; type: functional; details: dose 8 µg/ml
[22] = test system: Klebsiella pneumoniae; test: Synergistic antibacterial activity against Klebsiella pneumoniae 972/1910 producing KPC-3 assessed as cefepime MIC at 8 ug/ml by broth microdilution method; type: functional; details: dose 8 µg/ml
[23] = test system: Klebsiella pneumoniae; test: Synergistic antibacterial activity against Klebsiella pneumoniae 1084/1957 producing KPC-3 assessed as cefepime MIC at 8 ug/ml by broth microdilution method; type: functional; details: dose 8 µg/ml; in short: as §1
[24] = test system: Acinetobacter baumannii; test: Synergistic antibacterial activity against Acinetobacter baumannii PR476 producing OXA-24/40 assessed as meropenem MIC at 8 ug/ml by broth microdilution method; type: functional; details: dose 8 µg/ml
[25] = test system: Klebsiella pneumoniae; test: Synergistic antibacterial activity against Klebsiella pneumoniae CAV 1543 producing OXA-48 assessed as cefepime MIC at 8 ug/ml by broth microdilution method; type: functional; details: dose 8 µg/ml
[26] = test system: Klebsiella pneumoniae; test: Synergistic antibacterial activity against Klebsiella pneumoniae jefferson 1775 producing OXA-48 assessed as cefepime MIC at 8 ug/ml by broth microdilution method; type: functional; details: dose 8 µg/ml
[27] = test system: Klebsiella pneumoniae; test: Synergistic antibacterial activity against Klebsiella pneumoniae 977/1916 producing KPC-3 assessed as meropenem MIC at 8 ug/ml by broth microdilution method; type: functional; details: dose 8 µg/ml
[28] = test system: Escherichia coli; test: Synergistic antibacterial activity against Escherichia coli DH10B transfected with pBC SK (-) KPC-3 assessed as cefepime MIC at 8 ug/ml by broth microdilution method; type: functional; details: dose 8 µg/ml
[29] = test system: Klebsiella pneumoniae; test: Synergistic antibacterial activity against Klebsiella pneumoniae 901/1860 producing KPC-3 assessed as meropenem MIC at 8 ug/ml by broth microdilution method; type: functional; details: dose 8 µg/ml
[30] = test system: Klebsiella pneumoniae; test: Synergistic antibacterial activity against Klebsiella pneumoniae 729/1679 producing KPC-3 assessed as meropenem MIC at 8 ug/ml by broth microdilution method; type: functional; details: dose 8 µg/ml; in short: as §1
[31] = test system: Klebsiella pneumoniae; test: Synergistic antibacterial activity against Klebsiella pneumoniae 660/1568 producing KPC-3 assessed as cefepime MIC at 8 ug/ml by broth microdilution method; type: functional; details: dose 8 µg/ml; in short: as §1
[32] = test system: Acinetobacter baumannii; test: Synergistic antibacterial activity against Acinetobacter baumannii PR323 producing OXA-24/40 assessed as meropenem MIC at 8 ug/ml by broth microdilution method; type: functional; details: dose 8 µg/ml
[33] = test system: Pseudomonas aeruginosa; test: Synergistic antibacterial activity against Pseudomonas aeruginosa 795 assessed as cefepime MIC at 8 ug/ml by broth microdilution method; type: functional; details: dose 8 µg/ml
[34] = test system: Klebsiella pneumoniae; test: Synergistic antibacterial activity against Klebsiella pneumoniae NY BS producing OXA-232 assessed as meropenem MIC at 8 ug/ml by broth microdilution method; type: functional; details: dose 8 µg/ml
[35] = test system: Acinetobacter baumannii; test: Synergistic antibacterial activity against ADC deleted Acinetobacter baumannii transfected with pWH1266 producing OXA-24/40 assessed as cefepime MIC at 8 ug/ml by broth microdilution method; type: functional; details: dose 8 µg/ml
[36] = test system: Klebsiella pneumoniae; test: Synergistic antibacterial activity against Klebsiella pneumoniae 977/1916 producing KPC-3 assessed as cefepime MIC at 8 ug/ml by broth microdilution method; type: functional; details: dose 8 µg/ml
[37] = test system: Acinetobacter baumannii; test: Synergistic antibacterial activity against Acinetobacter baumannii PR420 producing OXA-23/24/40 assessed as cefepime MIC at 8 ug/ml by broth microdilution method; type: functional; details: dose 8 µg/ml
[38] = test system: Escherichia coli; test: Synergistic antibacterial activity against Escherichia coli DH10B assessed as cefepime MIC at 8 ug/ml by broth microdilution method; type: functional; details: dose 8 µg/ml
[39] = test system: Acinetobacter baumannii; test: Synergistic antibacterial activity against Acinetobacter baumannii PR440 producing OXA-23/24/40 assessed as cefepime MIC at 8 ug/ml by broth microdilution method; type: functional; details: dose 8 µg/ml

NC(=O)[C@@H]1CC[C@@H]2CN1C(=O)N2OS(=O)(=O)[O-].[Na+] [AVIBACTAM SODIUM]
90 nM: Kd [12]
> 16 µg/mL: MIC [4] | MIC [8]
16 µg/mL: MIC [9] | MIC [11] | MIC [14]
≤ 0.12 µg/mL: MIC [1] | MIC [2] | MIC [3] | MIC [5] | MIC [7] | MIC [10] | MIC [13] | MIC [15]
0.25 µg/mL: MIC [6]

O.O=C(NC1CCNCC1)[C@@H]1CC[C@@H]2CN1C(=O)N2OS(=O)(=O)O [RELEBACTAM]
0.5 µg/mL: MIC [15]
≤ 0.12 µg/mL: MIC [1] | MIC [2] | MIC [3] | MIC [5] | MIC [7] | MIC [10] | MIC [13]
> 16 µg/mL: MIC [4] | MIC [8] | MIC [11] | MIC [16]
2 µg/mL: MIC [6]
16 µg/mL: MIC [9]
8 µg/mL: MIC [14]

N#C[C@@H]1CC[C@@H]2CN1C(=O)N2OS(=O)(=O)[O-].[Na+]
16 µg/mL: MIC [9] | MIC [32] | MIC [11] | MIC [35] | MIC [14] | MIC [16]
> 16 µg/mL: MIC [21] | MIC [4] | MIC [8] | MIC [33] | MIC [37] | MIC [39]
≤ 0.12 µg/mL: MIC [19] | MIC [1] | MIC [20] | MIC [2] | MIC [3] | MIC [23] | MIC [26] | MIC [27] | MIC [5] | MIC [28] | MIC [7] | MIC [29] | MIC [30] | MIC [10] | MIC [13] | MIC [34] | MIC [36] | MIC [38]
8 µg/mL: MIC [18]
0.25 µg/mL: MIC [22] | MIC [24] | MIC [25] | MIC [31]
0.5 µg/mL: MIC [6] | MIC [15]
1 µg/mL: MIC [17]
